Reference: ChEMBL document CHEMBL2385076, “Discovery of 2-((1H-benzo[d]imidazol-1-yl)methyl)-4H-pyrido[1,2-a]pyrimidin-4-ones as novel PKM2 activators” (Bioorg Med Chem Lett, 2013)
≈ marks a conversion by molar mass, not a printed value. Calls of active or inactive are those of the source. No cut-off for these calls is given here.

What was measured:
[1] = target: Phosphatidylinositol 4-phosphate 3-kinase C2 domain-containing subunit alpha (Homo sapiens) (UniProt O00443); assay: Inhibition of PIK3C2A (unknown origin)
[2] = target: Beta-2 adrenergic receptor (Homo sapiens) (UniProt P07550); assay: Binding affinity to human beta-2 adrenergic receptor by radioligand binding assay
How it was run: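 CEREP panel binding measured by displacement of an agonist radioligand.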

[3] = target: CDK2/Cyclin A2 (Homo sapiens) (UniProt P24941+P20248); assay: Inhibition of CDK2/cyclin A (unknown origin); format: protein-complex assay
[4] = target: Tyrosine-protein kinase Lck (Homo sapiens) (UniProt P06239); assay: Inhibition of LCK (unknown origin)
[5] = tested on: HuH-1 (human); assay: Antiproliferative activity against human HuH1 cells at 10 uM after 5 days
[6] = target: D(1A) dopamine receptor (Homo sapiens) (UniProt P21728); assay: Binding affinity to human dopamine D1 receptor by radioligand binding assay
How it was run: (§1)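 CEREP panel binding measured by displacement of an antagonist radioligand.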

[7] = target: Serine/threonine-protein kinase Nek2 (Homo sapiens) (UniProt P51955); assay: Inhibition of NEK2 (unknown origin)
[8] = organism: Homo sapiens; assay: Binding affinity to sodium channel site 2 (unknown origin) by radioligand binding assay; how it was run: as §1
[9] = target: Tyrosine-protein kinase JAK3 (Homo sapiens) (UniProt P52333); assay: Inhibition of JAK3 (unknown origin)
[10] = target: Adrenergic receptor alpha-1 (Homo sapiens) (UniProt P35348+P25100+P35368); assay: Binding affinity to alpha-1 adrenergic receptor (unknown origin) by radioligand binding assay
[11] = target: 3-phosphoinositide-dependent protein kinase 1 (Homo sapiens) (UniProt O15530); assay: Inhibition of PDK1 (unknown origin)
[12] = Intrinsic clearance in human liver microsomes; format: ADME, Microsome; details: read-out: CLH
[13] = target: Sodium-dependent noradrenaline transporter (Homo sapiens) (UniProt P23975); assay: Binding affinity to human norepinephrine transporter by radioligand binding assay; how it was run: as §1
[14] = target: Serine/threonine-protein kinase mTOR (Homo sapiens) (UniProt P42345); assay: Inhibition of mTOR (unknown origin)
[15] = target: Ephrin type-A receptor 2 (Homo sapiens) (UniProt P29317); assay: Inhibition of EPHA2 (unknown origin)
[16] = tested on: JHH2; assay: Antiproliferative activity against human JHH2 cells at 10 uM after 5 days; format: functional, cell-based
How it was run: (§2)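 Cells plated in Optimem-GlutaMax medium and cultured overnight before exposure to 10 µM compound. Viability measured with CytoTox-Glo after 5 days of treatment.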

[17] = target: Histamine H1 receptor (Homo sapiens) (UniProt P35367); assay: Binding affinity to human histamine H1 receptor by radioligand binding assay; how it was run: as §1
[18] = target: Sodium-dependent dopamine transporter (Homo sapiens) (UniProt Q01959); assay: Binding affinity to human dopamine transporter by radioligand binding assay; how it was run: as §1
[19] = target: Glycogen synthase kinase-3 beta (Homo sapiens) (UniProt P49841); assay: Inhibition of GSK3B (unknown origin)
[20] = target: MAP kinase-activated protein kinase 2 (Homo sapiens) (UniProt P49137); assay: Inhibition of MAPKAPK2 (unknown origin)
[21] = target: Aurora kinase A (Homo sapiens) (UniProt O14965); assay: Inhibition of AURKA (unknown origin)
[22] = target: T1, Pyruvate kinase PKM (Homo sapiens, UniProt P14618); assay: Activation of PKM2 in human Snu182 cells assessed as extracellular acidification rate at 10 uM after 18 hrs; format: cell-based
How it was run: (§3)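 Snu182 cells seeded at 12k/well in RPMI with 10% FBS and 2 mM glutamine, cultured overnight, then given 10 µM compound for 18 h at 37°C, 5% CO2. Medium switched to XF DMEM with 5 mM glucose plus 10 µM compound; OCR and ECAR measured on a Seahorse XF96 analyzer.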

[23] = target: T1, Pyruvate kinase PKM; assay: Activation of PKM2 in human Snu182 cells assessed as oxygen consumption rate at 10 uM after 18 hrs; format: cell-based; how it was run: as §3
[24] = target: Hepatocyte growth factor receptor (Homo sapiens) (UniProt P08581); assay: Inhibition of cMet (unknown origin)
[25] = Passive permeability from apical to basolateral side of dog RRCK cells; format: ADME, cell-based, Canis lupus familiaris, MDCKII-LE; details: MDCK, read-out: permeability
[26] = target: Mitogen-activated protein kinase kinase kinase kinase 4 (Homo sapiens) (UniProt O95819); assay: Inhibition of MAP4K4 (unknown origin)
[27] = target: cGMP-inhibited 3',5'-cyclic phosphodiesterase 3B (Homo sapiens) (UniProt Q13370); assay: Binding affinity to human PDE3B
[28] = target: High affinity nerve growth factor receptor (Homo sapiens) (UniProt P04629); assay: Inhibition of NTRK1 (unknown origin)
[29] = target: Muscarinic acetylcholine receptor M1 (Homo sapiens) (UniProt P11229); assay: Binding affinity to human muscarinic M1 receptor by radioligand binding assay; how it was run: as §1
[30] = target: T1, Pyruvate kinase PKM; assay: Activation of human PKM2 assessed as production of ATP at infinite concentration after 10 mins by lactate dehydrogenase-coupled enzyme assay relative to FBP
How it was run: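 Coupled to lactate dehydrogenase, NADH loss read as the drop in absorbance at 340 nm. Reaction: 2nM human PKM2 (cleaved N-term his, 1-531), 2 mM PEP, 0.35 mM NADH, 4 units/mL LDH in 50 mM Tris pH 7.5 with KCl and 5 mM MgCl2. Compound preincubated 10 minutes at 32 °C, then 0.5mM ADP starts the reaction. Duplicates; 10-point curves; asymptote max = % activation at infinite concentration.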

[31] = tested on: HT-29; assay: Antiproliferative activity against human HT-29 cells at 10 uM after 5 days; format: functional; details: HT-29, 120 h; how it was run: as §2
[32] = target: Serine/threonine-protein kinase MARK1 (Homo sapiens) (UniProt Q9P0L2); assay: Inhibition of MARK1 (unknown origin)
[33] = target: Serine/threonine-protein kinase TAO2 (Homo sapiens) (UniProt Q9UL54); assay: Inhibition of TAOK2 (unknown origin)
[34] = target: Fibroblast growth factor receptor 1 (Homo sapiens) (UniProt P11362); assay: Inhibition of FGFR1 (unknown origin)
[35] = target: Tyrosine-protein kinase ZAP-70 (Homo sapiens) (UniProt P43403); assay: Inhibition of ZAP70 (unknown origin)
[36] = target: cAMP-dependent protein kinase catalytic subunit alpha (Homo sapiens) (UniProt P17612); assay: Inhibition of PRKACA (unknown origin)
[37] = target: RAC-alpha serine/threonine-protein kinase (Homo sapiens) (UniProt P31749); assay: Inhibition of AKT1 (unknown origin)
[38] = tested on: Salmonella typhimurium; assay: Genotoxicity in Salmonella typhimurium by Ames test; format: toxicity, organism-based; details: salmonella enterica subsp. enterica serovar typhimurium
[39] = target: Rho-associated protein kinase 1 (Homo sapiens) (UniProt Q13464); assay: Inhibition of ROCK1 (unknown origin)
[40] = target: Protein kinase C beta type (Homo sapiens) (UniProt P05771); assay: Inhibition of PRKCB2 (unknown origin)
[41] = target: Angiopoietin-1 receptor (Homo sapiens) (UniProt Q02763); assay: Inhibition of Tie2 (unknown origin)
[42] = Kinetic solubility of the compound at pH 7.4; format: physicochemical; details: buffer, read-out: Kinetic_solubility

T1 sequence (P14618 2-531 limits assumed): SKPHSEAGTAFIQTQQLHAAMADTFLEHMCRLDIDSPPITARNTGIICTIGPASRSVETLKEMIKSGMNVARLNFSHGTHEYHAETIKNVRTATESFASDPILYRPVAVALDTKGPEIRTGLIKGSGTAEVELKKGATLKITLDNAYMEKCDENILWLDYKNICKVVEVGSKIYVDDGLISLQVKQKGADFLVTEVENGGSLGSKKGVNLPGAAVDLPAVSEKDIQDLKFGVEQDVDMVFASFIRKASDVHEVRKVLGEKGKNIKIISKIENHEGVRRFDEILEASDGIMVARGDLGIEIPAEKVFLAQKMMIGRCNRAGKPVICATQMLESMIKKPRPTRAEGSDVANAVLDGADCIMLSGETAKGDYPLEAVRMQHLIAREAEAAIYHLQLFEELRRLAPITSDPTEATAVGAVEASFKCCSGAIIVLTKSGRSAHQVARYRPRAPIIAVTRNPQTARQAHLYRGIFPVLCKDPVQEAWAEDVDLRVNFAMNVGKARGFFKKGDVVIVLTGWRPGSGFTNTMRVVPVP
Sequence of Mitogen-activated protein kinase kinase kinase kinase 4 (Homo sapiens) (O95819 2-1239 limits assumed): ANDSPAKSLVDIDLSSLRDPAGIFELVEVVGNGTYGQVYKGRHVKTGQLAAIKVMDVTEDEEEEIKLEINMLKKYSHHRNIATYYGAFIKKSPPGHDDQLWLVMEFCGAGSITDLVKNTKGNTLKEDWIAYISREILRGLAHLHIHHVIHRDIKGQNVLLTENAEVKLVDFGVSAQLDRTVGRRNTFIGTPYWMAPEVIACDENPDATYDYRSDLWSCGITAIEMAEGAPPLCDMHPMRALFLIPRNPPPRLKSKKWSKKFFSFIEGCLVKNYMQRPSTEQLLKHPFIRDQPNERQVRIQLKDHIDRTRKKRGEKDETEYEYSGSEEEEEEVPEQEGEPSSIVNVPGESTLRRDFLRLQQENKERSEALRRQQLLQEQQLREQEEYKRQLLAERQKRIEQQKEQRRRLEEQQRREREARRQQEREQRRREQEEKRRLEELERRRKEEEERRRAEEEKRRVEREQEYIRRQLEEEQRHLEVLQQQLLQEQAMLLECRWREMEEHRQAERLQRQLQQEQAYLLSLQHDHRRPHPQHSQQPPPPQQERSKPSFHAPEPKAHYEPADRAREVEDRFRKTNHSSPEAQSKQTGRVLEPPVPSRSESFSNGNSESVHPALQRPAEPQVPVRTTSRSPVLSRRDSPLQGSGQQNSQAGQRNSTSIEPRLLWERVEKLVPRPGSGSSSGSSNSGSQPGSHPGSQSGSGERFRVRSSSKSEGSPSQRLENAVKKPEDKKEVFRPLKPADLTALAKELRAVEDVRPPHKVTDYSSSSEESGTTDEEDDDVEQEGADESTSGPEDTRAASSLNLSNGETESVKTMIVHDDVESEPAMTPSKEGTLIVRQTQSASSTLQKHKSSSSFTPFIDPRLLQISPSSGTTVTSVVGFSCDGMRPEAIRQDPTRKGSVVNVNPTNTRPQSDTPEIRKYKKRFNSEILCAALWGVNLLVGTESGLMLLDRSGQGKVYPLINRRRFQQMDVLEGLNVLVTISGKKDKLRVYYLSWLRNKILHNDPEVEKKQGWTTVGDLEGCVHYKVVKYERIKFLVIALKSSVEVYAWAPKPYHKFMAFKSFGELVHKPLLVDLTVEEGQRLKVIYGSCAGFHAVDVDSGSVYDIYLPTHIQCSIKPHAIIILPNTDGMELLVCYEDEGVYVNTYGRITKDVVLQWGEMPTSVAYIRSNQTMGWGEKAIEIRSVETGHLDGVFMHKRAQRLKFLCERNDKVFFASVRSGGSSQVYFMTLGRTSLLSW
Sequence of High affinity nerve growth factor receptor (Homo sapiens) (P04629 33-796 limits assumed): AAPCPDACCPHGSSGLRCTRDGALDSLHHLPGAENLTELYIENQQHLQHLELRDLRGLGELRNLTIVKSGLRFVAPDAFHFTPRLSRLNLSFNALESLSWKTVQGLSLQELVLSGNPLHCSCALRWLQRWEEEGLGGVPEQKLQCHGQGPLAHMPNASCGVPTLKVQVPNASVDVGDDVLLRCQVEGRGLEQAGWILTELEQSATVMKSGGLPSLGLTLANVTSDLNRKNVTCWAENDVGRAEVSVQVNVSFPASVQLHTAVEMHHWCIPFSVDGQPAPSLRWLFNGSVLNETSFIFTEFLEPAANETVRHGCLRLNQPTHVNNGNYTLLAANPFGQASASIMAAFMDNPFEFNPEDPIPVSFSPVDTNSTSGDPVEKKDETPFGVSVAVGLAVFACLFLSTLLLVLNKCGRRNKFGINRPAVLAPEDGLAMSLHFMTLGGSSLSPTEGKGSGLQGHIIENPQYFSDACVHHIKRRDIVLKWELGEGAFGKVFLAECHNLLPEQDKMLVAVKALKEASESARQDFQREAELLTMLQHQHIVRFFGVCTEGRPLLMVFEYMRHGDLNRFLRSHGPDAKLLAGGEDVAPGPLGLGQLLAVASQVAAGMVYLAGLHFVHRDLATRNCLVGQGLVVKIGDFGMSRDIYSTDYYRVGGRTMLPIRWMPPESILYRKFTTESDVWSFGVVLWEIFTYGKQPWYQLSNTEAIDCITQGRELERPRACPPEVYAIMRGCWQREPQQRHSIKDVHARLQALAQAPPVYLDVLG
Sequence of Glycogen synthase kinase-3 beta (Homo sapiens) (P49841 whole entry, looked up): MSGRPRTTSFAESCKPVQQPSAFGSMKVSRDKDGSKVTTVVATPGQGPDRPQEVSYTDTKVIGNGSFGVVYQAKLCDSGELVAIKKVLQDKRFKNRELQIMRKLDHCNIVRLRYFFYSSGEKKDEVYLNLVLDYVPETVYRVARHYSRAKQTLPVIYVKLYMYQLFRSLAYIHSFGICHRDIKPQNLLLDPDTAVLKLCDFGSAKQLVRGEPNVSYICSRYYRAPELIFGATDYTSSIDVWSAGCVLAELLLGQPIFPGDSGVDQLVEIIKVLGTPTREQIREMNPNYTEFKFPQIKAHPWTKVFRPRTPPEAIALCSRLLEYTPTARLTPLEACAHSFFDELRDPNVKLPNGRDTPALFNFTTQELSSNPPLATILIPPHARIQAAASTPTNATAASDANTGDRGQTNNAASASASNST
Sequence of Tyrosine-protein kinase Lck (Homo sapiens) (P06239 2-509 limits assumed): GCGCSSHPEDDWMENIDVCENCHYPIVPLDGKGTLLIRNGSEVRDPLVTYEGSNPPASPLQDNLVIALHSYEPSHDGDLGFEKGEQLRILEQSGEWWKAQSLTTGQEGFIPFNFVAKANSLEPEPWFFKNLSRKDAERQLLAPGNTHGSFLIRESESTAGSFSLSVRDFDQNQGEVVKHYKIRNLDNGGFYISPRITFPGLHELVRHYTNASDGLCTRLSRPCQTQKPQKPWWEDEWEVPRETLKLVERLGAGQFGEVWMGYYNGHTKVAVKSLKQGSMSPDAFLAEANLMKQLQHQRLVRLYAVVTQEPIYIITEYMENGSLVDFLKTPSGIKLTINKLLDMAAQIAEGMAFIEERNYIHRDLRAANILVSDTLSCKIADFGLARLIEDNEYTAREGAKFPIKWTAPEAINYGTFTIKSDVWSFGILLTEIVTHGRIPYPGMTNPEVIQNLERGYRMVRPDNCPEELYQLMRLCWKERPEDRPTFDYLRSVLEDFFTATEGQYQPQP
Sequence of Ephrin type-A receptor 2 (Homo sapiens) (P29317 whole entry): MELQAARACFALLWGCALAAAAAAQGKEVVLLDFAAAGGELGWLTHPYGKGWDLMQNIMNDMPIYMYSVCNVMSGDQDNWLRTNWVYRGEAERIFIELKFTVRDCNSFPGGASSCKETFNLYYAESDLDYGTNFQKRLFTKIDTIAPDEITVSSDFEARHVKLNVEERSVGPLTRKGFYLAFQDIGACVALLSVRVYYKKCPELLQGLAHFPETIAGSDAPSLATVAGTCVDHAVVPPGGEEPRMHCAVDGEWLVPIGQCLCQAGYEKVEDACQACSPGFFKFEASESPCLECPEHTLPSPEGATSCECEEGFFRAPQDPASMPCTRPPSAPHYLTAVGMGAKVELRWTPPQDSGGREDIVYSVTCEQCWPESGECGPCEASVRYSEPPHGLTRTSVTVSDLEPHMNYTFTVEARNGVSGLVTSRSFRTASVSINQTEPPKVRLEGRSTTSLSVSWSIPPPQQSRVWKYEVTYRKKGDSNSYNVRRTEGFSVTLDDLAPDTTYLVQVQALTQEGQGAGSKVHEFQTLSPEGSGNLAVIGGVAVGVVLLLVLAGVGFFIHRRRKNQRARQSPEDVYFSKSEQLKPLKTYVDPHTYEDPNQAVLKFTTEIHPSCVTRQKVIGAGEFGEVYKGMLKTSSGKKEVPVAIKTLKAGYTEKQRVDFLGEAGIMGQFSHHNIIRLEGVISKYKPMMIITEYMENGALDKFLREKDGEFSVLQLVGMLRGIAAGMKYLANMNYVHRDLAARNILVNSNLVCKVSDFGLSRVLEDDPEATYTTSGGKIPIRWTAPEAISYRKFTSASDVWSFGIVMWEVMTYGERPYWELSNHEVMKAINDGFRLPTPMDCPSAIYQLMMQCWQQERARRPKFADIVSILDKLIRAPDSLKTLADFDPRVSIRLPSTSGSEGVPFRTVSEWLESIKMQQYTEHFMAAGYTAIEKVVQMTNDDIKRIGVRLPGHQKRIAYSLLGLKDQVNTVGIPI
Sequence of Beta-2 adrenergic receptor (Homo sapiens) (P07550 whole entry, looked up): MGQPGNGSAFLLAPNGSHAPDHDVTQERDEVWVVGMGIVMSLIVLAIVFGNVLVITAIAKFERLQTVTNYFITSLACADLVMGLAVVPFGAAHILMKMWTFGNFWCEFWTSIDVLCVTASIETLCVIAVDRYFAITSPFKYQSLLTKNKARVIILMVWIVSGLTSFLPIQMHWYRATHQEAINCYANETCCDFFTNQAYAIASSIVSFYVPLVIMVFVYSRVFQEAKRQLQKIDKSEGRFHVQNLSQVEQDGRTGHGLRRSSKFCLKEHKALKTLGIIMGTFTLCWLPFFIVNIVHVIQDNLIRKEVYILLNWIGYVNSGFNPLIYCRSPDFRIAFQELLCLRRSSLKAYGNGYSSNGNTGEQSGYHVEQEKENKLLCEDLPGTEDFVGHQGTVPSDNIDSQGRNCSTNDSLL

Cc1cccc2nc(Cn3cnc4ccccc43)cc(=O)n12
inhibition [1]: inactive
Activity [2]: inactive
inhibition [3]: inactive
inhibition [4]: inactive
Activity [5]: inactive
Activity [6]: inactive
inhibition [7]: inactive
Activity [8]: inactive
inhibition [9]: inactive
Activity [10]: inactive
inhibition [11]: inactive
microsomal CLint [12]: < 8 µL/min/mg
Activity [13]: inactive
inhibition [14]: inactive
inhibition [15]: inactive
Activity [16]: inactive
Activity [17]: inactive
Activity [18]: inactive
inhibition [19]: inactive
inhibition [20]: inactive
inhibition [21]: inactive
Activity [22]: 109%
Activity [23]: 101%
inhibition [24]: inactive
Papp A→B [25]: 20.5 ×10⁻⁶ cm/s
inhibition [26]: inactive
Activity [27]: inactive
inhibition [28]: inactive
Activity [29]: inactive
max activation [30]: 198%
inhibition at 10 µM [31]: 2.83%
inhibition [32]: inactive
inhibition [33]: inactive
inhibition [34]: inactive
inhibition [35]: inactive
inhibition [36]: inactive
inhibition [37]: inactive
Activity [38]: Non-toxic
inhibition [39]: inactive
inhibition [40]: inactive
inhibition [41]: inactive
solubility kinetic [42]: 178 µM (≈ 51.7 µg/mL)
